Compound activity (PubChem)
STK33 inh: human STK33 kinase inhibition. purified STK33, MBP phosphorylation, ADP-Glo luminescence. inhibition, % at 10 µM. AID 2661. Q9BYT3. 320,000 tested, 0.073% active;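 active means inhibition at or above 25%, using the most active replicate where run in duplicate; inactive means inhibition below 25%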
GSK3B inh: human GSK3beta kinase inhibition. P49841. GST-GSK3beta kinase, ADP-Glo luminescence, 60 min; hits give low values. activity score (negative = inhibition), % at 10 µM. 300,000 tested, 0.038% active. AID 2097;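 active means more than half of replicate wells score below -50%, meaning over 50% inhibition versus plate controls; inconclusive means some replicates but at most half score below -50%; inactive means no replicate scores below -50%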;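 further: 0% = median DMSO wells and -100% = median GW8510 positive control wells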
Target sequence (P49841 whole entry, looked up): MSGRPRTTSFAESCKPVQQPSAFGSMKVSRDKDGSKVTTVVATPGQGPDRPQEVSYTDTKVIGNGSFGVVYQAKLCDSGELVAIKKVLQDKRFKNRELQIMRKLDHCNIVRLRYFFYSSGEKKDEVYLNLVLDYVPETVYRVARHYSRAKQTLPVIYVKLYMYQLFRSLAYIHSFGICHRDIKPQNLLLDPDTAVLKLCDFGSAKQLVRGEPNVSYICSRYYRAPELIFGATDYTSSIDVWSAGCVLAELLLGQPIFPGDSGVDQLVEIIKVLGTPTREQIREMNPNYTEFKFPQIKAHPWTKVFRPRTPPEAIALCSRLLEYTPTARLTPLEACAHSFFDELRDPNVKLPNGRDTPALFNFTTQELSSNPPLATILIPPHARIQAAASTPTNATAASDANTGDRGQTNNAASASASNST
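Assay system: GST-fused GSK3beta enzyme, cell-free / Medium: Tris pH 7.5 buffer with MgCl2, DTT, BSA, heparin / Also added: peptide substrate plus 25 µM ATP (final) / Compound: 10 µM single point / Timing: kinase reaction with compound 60 min at room temperature / Detection: ADP-Glo luminescence / Benchmarks: DMSO neutral wells and GW8510 at 20 µM as positive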
Rce1 inh: blocks yeast Ras-converting enzyme | calls only | Q03530 | 290,000 tested, 0.27% active | AID 2563 | yeast membranes, quenched prenylated peptide cleavage fluorescence;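 active means fall in fluorescence gain of 50% or more versus controls, with final raw signal at or below 3038400; inconclusive means same 50% fall but final raw signal above 3038400; inactive means fall in fluorescence gain under 50%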;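 further: plate controls were neutral control wells for no effect and wells lacking membranes for full effect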
Target sequence (Q03530 whole entry, looked up): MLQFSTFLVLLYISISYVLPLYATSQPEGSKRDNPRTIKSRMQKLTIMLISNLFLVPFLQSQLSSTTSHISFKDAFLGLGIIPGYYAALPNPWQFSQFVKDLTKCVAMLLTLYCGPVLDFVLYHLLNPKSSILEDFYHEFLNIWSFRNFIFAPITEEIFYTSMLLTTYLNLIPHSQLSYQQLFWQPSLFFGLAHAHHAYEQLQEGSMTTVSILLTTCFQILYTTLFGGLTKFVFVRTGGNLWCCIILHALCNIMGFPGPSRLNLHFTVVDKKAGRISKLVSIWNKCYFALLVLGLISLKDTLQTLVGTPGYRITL
Dyrk1A ADPGlo: Dyrk1A (rat) kinase inhibition | Q63470 | ADP-Glo luminescence, NFATc1 peptide | inhibition, % at 12.5 µM | 310,000 tested, 0.43% active; in the data active means inhibition above about 50%;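 further: plate controls were vehicle with enzyme for no effect and no enzyme for full effect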
AI-2 QS modul: Vibrio harveyi AI-2 quorum sensing modulation; Vibrio harveyi JMH597 AI-2 luminescence/OD600 ratio, 9 h; hits give low values; strain lacks LuxN and CqsS sensors; 0 = neutral-control median; activity change, % at 7.5 µM; 300,000 tested, 0.4% active; in the data active means activity change below about -75%, passing the limit was not always enough; inconclusive means no clear call, values can overlap the other calls;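 further: luminescence divided by OD600 gain over 9 h not by final OD600 alone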
GSK3A inh: human GSK-3 alpha kinase inhibition. AID 2650. P49840. ADP-Glo luminescence, 60 min. inhibition, % at 10 µM. 320,000 tested, 0.1% active;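 active means more than half of replicates show inhibition above 20%; inconclusive means some but at most half of replicates above 20% inhibition; inactive means no replicate shows inhibition above 20%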;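 further: GST-tagged GSK-3 alpha with peptide substrate and 25 µM ATP; 0% = DMSO neutral wells and 100% = GW8510 positive control wells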
JMH597 growth rt: retest: blocks Vibrio harveyi JMH597 growth; shares compounds with AI-2 QS modul; OD600 absorbance, 9 h; lacks LuxN and CqsS sensors; growth inhibition, % at 7.5 µM; 750 tested, 1% active; AID 2726;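 active means every replicate shows growth inhibition above 50%; inconclusive means at least half, but not all, replicates pass that cutoff; inactive means fewer than half of replicates pass it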
BB721 lum counter: retest counter-screen: luminescence loss in constitutive-on quorum sensing strain BB721 | shares compounds with AI-2 QS modul | Vibrio harveyi BB721 luminescence, 9 h | inhibition, % at 7.5 µM | 750 tested, 95% active | AID 2727;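 active means inhibition above about 80% in every replicate, not just on average, limit read from the data; inconclusive means at least half of replicates past the limit, but not all; inactive means fewer than half of replicates past the limit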
BB721 growth rt: retest Vibrio harveyi BB721 growth inhibition. growth inhibition, % at 7.5 µM. shares compounds with AI-2 QS modul. 750 tested, 3% active. OD600 absorbance, 9 h. AID 2728;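 active means every replicate shows growth inhibition above 50%; inconclusive means at least half but not all replicates above 50% inhibition; inactive means under half of replicates above 50% inhibition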
JMH597 AI-2 mod: Vibrio harveyi AI-2 signaling luminescence modulation – JMH597 strain, confirmation. shares compounds with AI-2 QS modul. Vibrio harveyi JMH597 AI-2 quorum sensing luminescence, 9 h; luxN and CqsS knockout, AI-2 only. inhibition, % at 7.5 µM. 750 tested, 97% active. AID 2736;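 active means every replicate shows more than 75% inhibition of signal versus neutral control wells; inconclusive means half to three quarters of replicates exceed 75% inhibition; inactive means fewer than half of replicates exceed 75% inhibition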
Active calls of the source: *; i = inactive; ? = inconclusive; . = no result given. A selection: hits, their analogues and other compounds. The true share with any hit is near 0.99%.

SMILES	STK33 inh	GSK3B inh	Rce1 inh	Dyrk1A ADPGlo	AI-2 QS modul	GSK3A inh	JMH597 growth rt	BB721 lum counter	BB721 growth rt	JMH597 AI-2 mod
Cc1ccc(C(=O)NCC(=O)N2CCC(Cc3ccccc3)CC2)cc1	-1.8	-8.1	i	-1.1	20.8	2.9	.	.	.	.
Cc1nn(Cc2ccc(Cl)cc2)c(C)c1NC(=O)c1c(-c2ccccc2)noc1C	-0.8	2.9	i	0.8	-80.3*	-1.8	0.7	92.5*	-7.5	94.0*
O=C(NCc1ccccc1Cl)c1ccc(CS(=O)Cc2ccc(Cl)cc2)o1 (stereo not drawn)	-0.2	-4.3	i	10.2	16.0	0.0	.	.	.	.
COC(=O)c1cccc(NC(=O)C(C)N2C(=O)c3ccccc3C2=O)c1 (stereo not drawn)	-0.7	1.9	.	-4.3	-86.4*	-2.3	20.3	95.2*	16.9	96.8*
Cc1cc(NS(=O)(=O)c2ccc(NC(=O)COc3ccc(Cl)cc3)cc2)no1	-1.3	0.6	i	1.2	-87.1*	-4.3	15.9	92.6*	14.1	91.0*
CCCN(c1ccccc1F)S(=O)(=O)c1c[nH]c(C(=O)OC)c1	-2.4	2.5	i	-6.9	13.8	-6.5	.	.	.	.
Cc1ccc(SCCNS(=O)(=O)c2ccc(F)cc2)cc1	-0.6	6.8	i	2.9	-93.9*	-2.7	27.1	93.6*	-141.2	94.6*
Cc1ccc(OCCC(=O)OCC(=O)NC(=O)NC2CCCCC2)cc1	-0.8	-0.9	i	2.2	7.4	-0.6	.	.	.	.
Cc1sc2ncnc(OCC(=O)c3ccc(S(=O)(=O)N4CCCC4)cc3)c2c1C	-0.8	1.5	.	10.7	-90.1*	-2.8	?	97.8*	68.9*	98.9*
CCc1noc(C)c1C(=O)NNC(=O)COc1ccccc1C	-1.5	.	.	-0.7	.	-3.4	.	.	.	.
Cc1ccc(OCC(=O)Nc2ccc(S(=O)(=O)N3CCN(C)CC3)cc2)cc1	-1.1	-4.2	i	-5.3	5.5	4.4	.	.	.	.
COc1ccc(CC(=O)O/N=C(\N)c2ccc(C)cc2)cc1	1.6	-0.3	i	7.4	-89.0*	0.0	-35.5	96.3*	-56.3	97.1*
O=C(Nc1ccc2c(c1)OCO2)OCc1ccccc1	0.5	-5.8	i	1.3	-92.9*	3.3	-4.2	98.4*	18.2	98.3*
Clc1ccc(CON/C=N/c2ncnc3sccc23)c(Cl)c1	0.1	0.0	i	18.6	-94.8*	-1.0	8.0	89.6*	21.7	93.6*
Cc1cccc(Oc2cnn(C(C)(C)C)c(=O)c2Cl)c1	-1.4	0.5	i	0.9	-92.2*	-2.4	20.7	95.7*	-19.3	97.8*
O=C(C/C=N\O)Nc1ccc(Oc2ccccc2)cc1	-0.5	-1.3	i	-2.9	-4.2	-1.9	.	.	.	.
COc1cc(CCC(=O)Nc2ccc(C)c(S(=O)(=O)N3CCCCCC3)c2)cc(OC)c1OC	0.6	.	.	.	.	1.0	.	.	.	.
O=C(COC(=O)c1ccc(Br)o1)Nc1ccc(S(=O)(=O)N2CCCC2)cc1	-2.0	-0.4	i	9.9	-94.4*	-4.3	0.1	99.4*	-3.8	99.5*
COC(=O)c1cccc(NC(=O)Cn2nnc3ccccc32)c1	-0.6	-3.7	i	4.6	-83.6*	-1.9	12.0	89.5*	8.0	92.8*
O=C(NCCN1CCOCC1)c1ccc(Cl)c([N+](=O)[O-])c1	0.3	0.9	i	3.0	?	-1.0	3.8	-5.7	-16.2	5.0
C=CC(=O)Nc1cccc(N(C)c2ccnc(Nc3ccc(N4CCN(C)CC4)cc3)n2)c1	.	.	.	14.0	.	.	.	.	.	.
COc1ccc(Cl)cc1N(CC(=O)N1CCCC1)S(C)(=O)=O	-1.5	1.2	i	-1.1	?	0.0	-11.6	-7.4	5.7	-6.8
Cc1cc(NS(=O)(=O)c2ccc(NC(=O)COc3ccccc3Cl)cc2)no1	-0.3	-4.5	i	3.3	-22.7	-3.9	.	.	.	.
O=C1COc2ccc(C(=O)COC(=O)Cc3ccsc3)cc2N1	-1.6	5.1	i	0.9	-85.1*	-0.1	27.3	95.2*	10.6	96.7*
O=C(NNS(=O)(=O)c1ccc(Cl)cc1)c1ccc(S(=O)(=O)N2CCCCC2)cc1	-1.7	-1.3	i	-7.1	-97.3*	2.0	9.6	99.8*	-17.2	99.8*
SMILES	STK33 inh	GSK3B inh	Rce1 inh	Dyrk1A ADPGlo	AI-2 QS modul	GSK3A inh	JMH597 growth rt	BB721 lum counter	BB721 growth rt	JMH597 AI-2 mod
Cc1ccc(CNC(=O)C2CCN(S(=O)(=O)c3cccnc3)CC2)cc1	0.5	-0.8	i	-4.1	?	.	29.1	92.8*	7.5	95.0*
COC(=O)c1cccc(NS(=O)(=O)c2ccc(OC)c(C(=O)N3CCOCC3)c2)c1C	-1.3	0.9	i	-0.2	20.0	1.9	.	.	.	.
COC(=O)c1ccc(-c2noc(CN3C[C@H]4CC[C@H]3C4)n2)cc1	0.8	-2.3	i	-5.0	-83.8*	-2.2	-9.5	93.7*	1.1	95.9*
CC(=O)NC(CC(=O)OCC(=O)N1CCN(S(=O)(=O)c2ccc(C)cc2C)CC1)c1ccccc1 (stereo not drawn)	1.0	.	.	.	.	12.0	.	.	.	.
c1ccc(-c2nnc(-c3ccccc3)c(-c3c[nH]c4ccccc34)n2)cc1	2.2	-4.2	i	1.6	-10.5	3.2	.	.	.	.
Cc1ccc(/C=N/NC(=O)CNC(=O)c2cccs2)cc1	-1.1	-1.1	i	-2.1	-90.3*	-1.0	2.4	96.8*	11.5	97.2*
Cc1ccc(CC(=O)O/N=C(\N)c2ccccn2)cc1	0.1	0.9	i	-3.1	-84.5*	1.0	25.0	87.4*	22.4	90.9*
CC(C)=CCc1cc2c(=O)c3c(O)c4c(cc3oc2c(O)c1O)OC(C)C4(C)C (stereo not drawn)	-0.8	3.4	i	.	-12.4	0.1	.	.	.	.
O=C(Nc1cccc(C(F)(F)F)c1)C1CCN(S(=O)(=O)c2cccnc2)CC1	0.7	3.5	i	2.2	-83.1*	-1.0	-29.3	91.8*	27.6	94.0*
O=C(c1cccc(NS(=O)(=O)c2ccc(F)c(F)c2)c1)N1CCCCC1	.	.	.	-4.7	.	.	.	.	.	.
CC(=O)c1cccc(NC(=O)Cn2cc3c(n2)CCCC3)c1	0.0	1.6	i	-4.0	-89.2*	-3.3	15.4	96.6*	7.2	98.0*
Cc1cc(/C=N/Nc2ccc([N+](=O)[O-])cn2)c(C)n1-c1ccccc1	-1.3	3.6	i	5.5	23.0	-1.6	.	.	.	.
c1coc(CNc2nc(-c3cccs3)cs2)c1	3.6	0.9	i	-8.6	0.6	1.9	.	.	.	.
